M18AAP inhibitor = PfM18AAP inhibitors, malaria aminopeptidase, primary screen, biochemical, QFRET, recombinant enzyme. M18 aspartyl aminopeptidase (Plasmodium falciparum 3D7). H-Glu-NHMec fluorogenic cleavage. inhibition, % at 7.35 µM. hit rate 1.2% among 290,000;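 active = inhibition above the campaign mean inhibition over all tested compounds plus 3 SD, cut at about 28% in these data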;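 note: 0% = plate median of test compound wells and 100% = 2 mM ZnCl2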
NS3 helicase inh = inhibitors of HCV NS3 helicase, primary screen, biochemical, Cy5 molecular beacon fluorescence; NS3 helicase DNA unwinding; inhibition, % at 10.9 µM; hit rate 0.56% among 290,000; AID 1800, 2009;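 active = inhibition above the mean of all tested compounds plus 3 SD, set per campaign, cut at about 35% in these data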;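 note: 0% = DMSO wells and 100% = thioflavine S control wells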
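Control set: DMSO versus 110 µM thioflavine S; Material: NS3 helicase fragment of HCV; Measured by: Cy5 fluorescence at 0 and 60 min, beacon hairpin quenching; Read-out basis: percent inhibition from t60/t0 fluorescence ratio; Times: reaction time 60 min, 25 °C; Repeats: single replicate; Compound dosing: single dose, 10.9 µM nominal final, DMSO 0.8% final.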
p97 ATPase inh = inhibitors of human p97 ATPase, primary screen, biochemical; recombinant p97 ATPase, Kinase-Glo ATP luminescence, 3 h; AID 1481, 2009; inhibition, % at 8 µM; hit rate 0.42% among 220,000; Transitional endoplasmic reticulum ATPase (Homo sapiens), P55072; in the data active = inhibition above about 15%;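 note: 0% = DMSO vehicle and 100% = wells lacking enzyme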
Target sequence (P55072 whole entry, looked up): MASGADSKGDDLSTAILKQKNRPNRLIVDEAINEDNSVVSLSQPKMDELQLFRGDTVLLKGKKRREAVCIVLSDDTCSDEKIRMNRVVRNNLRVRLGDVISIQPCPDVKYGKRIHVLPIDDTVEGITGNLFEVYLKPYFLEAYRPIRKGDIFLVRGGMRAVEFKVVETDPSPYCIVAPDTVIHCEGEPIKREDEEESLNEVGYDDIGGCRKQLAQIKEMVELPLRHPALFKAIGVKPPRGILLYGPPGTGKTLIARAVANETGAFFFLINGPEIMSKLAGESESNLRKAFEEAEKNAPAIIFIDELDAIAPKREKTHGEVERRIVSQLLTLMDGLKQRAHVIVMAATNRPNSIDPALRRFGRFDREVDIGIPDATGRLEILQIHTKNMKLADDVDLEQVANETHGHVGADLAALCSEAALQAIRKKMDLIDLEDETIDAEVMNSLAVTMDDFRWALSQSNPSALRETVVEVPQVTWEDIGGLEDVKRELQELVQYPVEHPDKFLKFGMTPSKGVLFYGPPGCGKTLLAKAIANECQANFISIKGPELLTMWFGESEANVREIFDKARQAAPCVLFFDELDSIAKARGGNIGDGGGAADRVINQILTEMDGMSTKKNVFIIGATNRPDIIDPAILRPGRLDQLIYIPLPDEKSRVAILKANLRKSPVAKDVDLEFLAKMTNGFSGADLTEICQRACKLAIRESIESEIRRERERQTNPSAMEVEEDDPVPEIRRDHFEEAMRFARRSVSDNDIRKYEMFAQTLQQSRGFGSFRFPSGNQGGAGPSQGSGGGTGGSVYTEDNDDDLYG
CHOP inhibitor = inhibitors of CHOP promoter induction, primary screen, cell-based, unfolded protein response, luciferase reporter; inhibition, % at 10 µM; hit rate 3.8% among 220,000; CHO-K1 CHOP-promoter luciferase, tunicamycin-induced, 15-18 h;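 active = compounds that reduced the stress-induced luciferase reporter signal by more than about 70% of percent inhibition, limit read from the data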;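 note: 0% = tunicamycin plus vehicle and 100% = wells without tunicamycin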
XBP1 UPR activ = activators of adaptive XBP1 UPR arm, primary screen, cell-based, CHO-XBP1 luciferase reporter, luminescence, uHTS; IRE1-XBP1 UPR activation; percent of tunicamycin response, DMSO as zero; activation, % at 20 µM; hit rate 0.33% among 330,000; AID 463104, 2010;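 active = versus positive control, 20 µM dose yields 30% or more activation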;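 note: 100% = tunicamycin at 10 µg/mL and 0% = DMSO only wells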
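assay system = CHO-XBP1 luciferase reporter cells | amount = 1000 cells/well | buffer or medium = F12 plus 10% FBS | compound dosing = single point, 20 µM final compound, 1% DMSO | incubation = 16-18 h cell attachment at 37 °C, then 6 h compound exposure | detection = Steady-Glo luminescence read | controls = tunicamycin 10 µg/mL and vehicle-only wells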
UPR CHOP act = activators of apoptotic CHOP UPR arm, primary screen, cell-based, CHO-CHOP luciferase reporter, luminescence, uHTS | UPR activation; percent of tunicamycin response over DMSO baseline | activation, % at 10 µM | hit rate 0.34% among 330,000 | AID 449763, 2010;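 active = at 10 µM dose, activation of 40% or more, normalized to positive control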;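 note: 100% = tunicamycin at 10 µg/mL and 0% = DMSO alone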
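System: CHO CHOP reporter cells. Amount: 500 cells per well. Buffer or medium: F12 medium, 10% FBS. Compound dosing: one dose, 10 µM in 0.5% DMSO. Incubation: 6 h compound exposure at 37 °C after overnight seeding. Technique: Steady-Glo luciferase luminescence. Benchmarks: tunicamycin and DMSO controls.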
An asterisk follows results filed as active; . = no result given. Sampled rows, rich in hits. Any-hit rate of the full collection: about 4.5%.

SMILES	M18AAP inhibitor	NS3 helicase inh	p97 ATPase inh	CHOP inhibitor	XBP1 UPR activ	UPR CHOP act
CCOC(=O)C1CCN(C(=O)COC(=O)c2ccccc2C(=O)c2ccc(Cl)cc2)CC1	.	.	.	.	-2	1
CC(C)COc1cccc(-c2cc(C(=O)Nc3ccon3)c3ccccc3n2)c1	3	-4	.	.	-2	-2
CSc1cccc(-n2cc(-c3ccc4c(c3)OCO4)[nH]c2=O)c1	29*	7	9	3	.	.
Clc1ccc(OCc2nn3c(C4CCCCC4)nnc3s2)c(Cl)c1	-2	-1	-3	87*	2	-1
Cc1ccc2cc(CCNC(=O)CCCc3ccccc3)c(=O)[nH]c2c1C	4	9	.	.	-3	1
CC(=O)Nc1ccc(OCC(=O)NCc2ccccc2)cc1	2	6	6	2	4	-2
CCc1ccc(N(CC)C(=O)c2ccc3c(Cl)c4c(nc3c2)CCC4)cc1	3	-6	-1	87*	-1	1
O=C(Cn1cnc2cc([N+](=O)[O-])ccc2c1=O)Nc1ccc(Br)cc1	4	-13	7	6	-2	0
O=C(CCc1ccccc1)c1ccc2c(c1)OCCCO2	3	15	-7	22	0	2
Cc1ccc2nc(NC(=O)CSCC(=O)OCC(=O)c3ccccc3)sc2c1	3	3	5	71*	.	.
COc1cc2c(cc1NC(=O)COC(=O)c1ccc(C(C)(C)C)cc1)oc1ccccc12	3	8	0	78*	20	1
CCCCN1CC(=O)N2[C@H]3c4ccc(OC)cc4OC[C@@H]3[C@H](C(=O)OCC)[C@]2(C)C1=O	.	.	.	.	0	0
O=C1CSC(=S)N1/N=C/c1ccc(C(F)(F)F)cc1	31*	10	.	.	3	0
Cc1nn(CCCC(=O)N2CCN(c3ccc(F)cc3)CC2)c(C)c1[N+](=O)[O-]	-2	10	-5	13	0	1
CC(NC(=O)/C(C#N)=C/c1cn[nH]c1-c1ccccc1)c1ccccc1 (configuration not stated)	-6	-5	0	19	2	1
COc1cc(NC(=O)c2ccco2)ccc1NC(=O)C(C)C	1	0	0	80*	2	-2
COc1ccccc1N1CCN(C(c2cc3cc(C)ccc3[nH]c2=O)c2nnnn2C2CCCC2)CC1 (configuration not stated)	6	-19	-1	91*	3	2
O=C(OCc1ccc(Cl)cc1)c1cnccn1	-13	7	-1	82*	-1	-2
COc1ccc(-c2onc(C)c2-c2ccc(C(=O)OC(C)C)o2)c(O)c1	-1	-20	5	82*	-2	-1
CCOC(=O)N1CCN(C(=O)c2cc(COc3c(F)cccc3F)on2)CC1	2	4	.	.	1	4
O=C(Nc1nccs1)c1cc2c(s1)-c1ccccc1OC2	-1	2	6	61	8	4
O=C(CC1S/C(=N/N=C/c2cccs2)NC1=O)Nc1ccc(Cl)cc1 (configuration not stated)	-1	-3	-4	94*	9	0
CCN(CC)CCN(C(=O)c1ccc(C(=O)c2ccccc2)cc1)c1nc2cc3c(cc2s1)OCO3	3	-35	.	.	-2	-2
O=C(COC(=O)c1ccccc1NC(=O)c1ccco1)NC1CCCCC1	0	0	1	12	3	1
O=C(NCc1cccnc1)c1ccc(NS(=O)(=O)c2ccc(F)cc2)cc1	-13	-6	.	.	-2	0

Screening data (PubChem BioAssay)
